ChEMBL document CHEMBL1128448, “Synthesis and antifungal activity of new azole derivatives containing an N-acylmorpholine ring” (1995)
Converted amounts (≈) assume the structure as drawn.

Key:
Aspergillus fumigatus = test: In vitro evaluation of minimum inhibitory concentration against Aspergillus fumigatus 33; assay type: functional; settings: Aspergillus fumigatus; read-out: MIC
Outline: (§1)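 Stocks are 800 μg/mL in 50% ethanol. Each plate gets 10 μL of inoculum at 10^5 cfu/mL. Incubation at 25 °C, 48 h for yeasts and 120 h for dermatophytes and molds. Organisms are ATCC strains or clinical isolates.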

Aspergillus niger = test: In vitro evaluation of minimum inhibitory concentration against Aspergillus niger 18; assay type: functional; settings: Aspergillus niger; read-out: MIC; outline: as §1
Candida albicans [1] = test: In vivo evaluation of minimum inhibitory concentration against Candida albicans 76; assay type: functional
Outline: (§2)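 Broth macrodilution MIC following NCCLS M27-P, in RPMI-1640 buffered with 0.165 M MOPS. Fluconazole was dissolved in water and other drugs in DMSO. C. parapsilosis ATCC 22019 served as the reference strain in every run. MIC was the lowest concentration giving turbidity at or below the 80% inhibition standard.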

[2] = system: Meyerozyma guilliermondii; test: In vivo evaluation of minimum inhibitory concentration against Candida guilliermondii 26; assay type: functional; settings: in the assay text read “In vitro” for “In vivo”
Outline: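 Agar dilution MIC. Inocula were 10^5 cfu/mL; 10 µL was spotted onto Kimmig's agar with 0.5% glycerol containing twofold drug dilutions (80 to 0.025 µg/mL). Drug stocks were 800 µg/mL in 50% ethanol. Plates were incubated at 25 °C, 48 h for yeasts and 120 h for molds and dermatophytes.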

Pichia kudriavzevii = test: In vitro evaluation of minimum inhibitory concentration against Candida krusei 70; assay type: functional; settings: Pichia kudriavzevii; read-out: MIC; outline: as §1
Candida parapsilosis = test: In vitro evaluation of minimum inhibitory concentration against Candida parapsilosis 61; assay type: functional; outline: as §1
Mus sp. [3] = test: In vivo evaluation of % survival rate after peroral administration on 3rd day at dose 2.5 mg/kg; assay type: functional; settings: Mus sp., po
Mus sp. [4] = test: In vivo evaluation of % survival rate after peroral administration on 5th day at dose 2.5 mg/kg; assay type: functional; settings: Mus sp., po
Mus sp. [5] = test: In vivo evaluation of % survival rate after peroral administration on 7th day at dose 2.5 mg/kg; assay type: functional; settings: Mus sp., po
Mus sp. [6] = test: In vivo evaluation of % survival rate after peroral administration on 9th day at dose 2.5 mg/kg; assay type: functional; settings: Mus sp., po
Microsporum canis = test: In vitro evaluation of minimum inhibitory concentration against Microsporum canis 47; assay type: functional; settings: Microsporum canis; read-out: MIC; outline: as §1
Nannizzia gypsea = test: In vitro evaluation of minimum inhibitory concentration against Microsporum gypseum 22; assay type: functional; settings: Nannizzia gypsea; read-out: MIC; outline: as §1
Nakaseomyces glabratus [7] = test: In vitro evaluation of minimum inhibitory concentration against Torulopsis glabrata 78; assay type: functional; settings: Nakaseomyces glabratus; read-out: MIC; outline: as §1
Trichophyton benhamiae = test: In vitro evaluation of minimum inhibitory concentration against Trichophyton mentagrophytes 23; assay type: functional, Arthroderma benhamiae; settings: Trichophyton benhamiae; read-out: MIC; outline: as §1
Trichophyton rubrum = test: In vitro evaluation of minimum inhibitory concentration against Trichophyton rubrum 90; assay type: functional; settings: Trichophyton rubrum; read-out: MIC; outline: as §1
Rhodotorula mucilaginosa = test: In vitro evaluation of minimum inhibitory concentration against Rhodotorula rubra 16; assay type: functional; settings: Rhodotorula mucilaginosa; read-out: MIC; outline: as §1
Kluyveromyces marxianus = test: In vitro evaluation of minimum inhibitory concentration against Candida pseudotropicalis 13; assay type: functional; outline: as §1
Aspergillus flavus = test: In vitro evaluation of minimum inhibitory concentration against Aspergillus flavus 19; assay type: functional; settings: Aspergillus flavus; read-out: MIC; outline: as §1
Candida albicans [8] = test: In vitro evaluation of minimum inhibitory concentration against Candida albicans 76; assay type: functional; outline: as §1
Candida albicans [9] = test: In vivo evaluation of minimum inhibitory concentration against Candida albicans 406; assay type: functional; outline: as §2
Candida albicans [10] = test: In vivo evaluation of minimum inhibitory concentration against Candida albicans 60; assay type: functional; outline: as §2
[11] = system: Meyerozyma guilliermondii; test: In vitro evaluation of minimum inhibitory concentration against Candida guilliermondii 26; assay type: functional; outline: as §1
Candida tropicalis = test: In vitro evaluation of minimum inhibitory concentration against Candida tropicalis 2.11; assay type: functional; outline: as §1
Mus sp. [12] = test: In vivo evaluation of % survival rate after peroral administration on 3rd day at dose 1 mg/kg; assay type: functional; settings: route oral, 1 mg/kg
Mus sp. [13] = test: In vivo evaluation of % survival rate after peroral administration on 5th day at dose 1 mg/kg; assay type: functional; settings: route oral, 1 mg/kg
Mus sp. [14] = test: In vivo evaluation of % survival rate after peroral administration on 7th day at dose 1 mg/kg; assay type: functional; settings: route oral, 1 mg/kg
Mus sp. [15] = test: In vivo evaluation of % survival rate after peroral administration on 9th day at dose 1 mg/kg; assay type: functional; settings: route oral, 1 mg/kg
Nakaseomyces glabratus [16] = test: In vivo Evaluation of minimum inhibitory concentration against Torulopsis glabrata 78; assay type: functional; settings: in the assay text read “In vitro” for “In vivo”; outline: as §1
Rattus norvegicus [17] = test: In vivo evaluation of antifungal activity against vaginal candidosis in rat at dose 0.25 mg/kg on 10th day; assay type: functional
Outline: (§3)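 Groups of 10 female Wistar rats given estradiol 25 mg/kg sc on day -5, infected intravaginally with C. albicans by sterile swab on day 0; infection confirmed on day 3 by swab culture (TSB, then Sabouraud agar). Oral dosing once daily on days 3, 4, 5; vehicle controls. Vaginal swabs cultured on days 10 and 15; read-out % cured (culture-negative).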

Rattus norvegicus [18] = test: In vivo evaluation of antifungal activity against vaginal candidosis in rat at dose 0.5 mg/kg on 10th day; assay type: functional
Outline: (§4)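 Female Wistar rats, 10 per group, received estradiol 25 mg/kg sc on day -5. On day 0 they were infected intravaginally with C. albicans by sterile swab. Infection was confirmed on day 3 by culturing the swab in TSB and then on Sabouraud agar. Oral dosing was once daily on days 3, 4 and 5; controls got vehicle only. Vaginal swabs taken on days 10 and 15 were cultured and read the next day.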

Rattus norvegicus [19] = test: In vivo evaluation of antifungal activity against vaginal candidosis in rat at dose 0.5 mg/kg on 15th day; assay type: functional; outline: as §4
Rattus norvegicus [20] = test: In vivo evaluation of antifungal activity against vaginal candidosis in rat at dose 0.25 mg/kg on 15th day; assay type: functional; outline: as §3
[21] = Lodderomyces parapsilosis, read-out: MIC
[22] = Kluyveromyces marxianus, read-out: MIC

SMILES | MIC (Aspergillus fumigatus) [µg/mL] | MIC (Aspergillus niger) [µg/mL] | MIC (Candida albicans [1]) [µg/mL] | MIC (Pichia kudriavzevii) [µg/mL] | MIC (Candida parapsilosis; [21]) [µg/mL] | survival at 2.5 mg/kg (Mus sp. [3]) [%] | survival at 2.5 mg/kg (Mus sp. [4]) [%] | survival at 2.5 mg/kg (Mus sp. [5]) [%] | survival at 2.5 mg/kg (Mus sp. [6]) [%] | MIC (Microsporum canis) [µg/mL] | MIC (Nannizzia gypsea) [µg/mL] | MIC (Nakaseomyces glabratus [7]) [µg/mL] | MIC (Trichophyton benhamiae) [µg/mL] | MIC (Trichophyton rubrum) [µg/mL] | MIC (Rhodotorula mucilaginosa) [µg/mL] | MIC (Kluyveromyces marxianus; [22]) [µg/mL] | MIC (Aspergillus flavus) [µg/mL] | MIC (Candida albicans [8]) [µg/mL] | MIC (Candida albicans [10]) [µg/mL] | Survival (Mus sp. [12]) [%] | also measured
C[C@H]1N(C(=O)c2ccc(OCC(F)(F)F)cc2)CC(=O)O[C@@]1(Cn1cncn1)c1ccc(F)cc1F (racemic) | > 80 | > 80 | 80 (≈ 157 µM) | > 80 | > 80 | 100 | 100 | 100 | 70 | > 80 | > 80 | > 80 | > 80 | > 80 | > 40 | 40 (≈ 78.4 µM) | > 80 |  |  |  | MIC [2]: > 80 µg/mL
C[C@H]1N(C(=O)c2ccc(C(F)(F)F)cc2)CC(=O)O[C@@]1(Cn1cncn1)c1ccc(Cl)cc1Cl (stereo in doubt; (+)-32a) |  |  |  |  |  |  |  |  |  |  |  |  |  |  |  |  |  | >80 | >80 | 0 | MIC (Candida albicans [9]): >80 µg/mL; MIC [11]: >80 µg/mL; MIC (Candida parapsilosis): >80 µg/mL; MIC (Candida tropicalis): >80 µg/mL; Survival (Mus sp. [13]): 0%; Survival (Mus sp. [14]): 0%; Survival (Mus sp. [15]): 0%; MIC (Nakaseomyces glabratus [16]): > 80 µg/mL; MIC (Kluyveromyces marxianus): >80 µg/mL
C[C@H]1N(C(=O)c2ccc(OC(F)(F)F)cc2)CC(=O)O[C@@]1(Cn1cncn1)c1ccc(F)cc1F (racemic) | > 80 | > 80 | 80 (≈ 161 µM) | > 80 | > 80 | 100 | 100 | 100 | 90 | > 80 | > 80 | > 80 | > 80 | > 80 | > 40 | 40 (≈ 80.6 µM) | > 80 |  |  |  | MIC ([11]; Meyerozyma guilliermondii, read-out: MIC): > 80 µg/mL
C[C@H]1N(C(=O)c2ccc(C(F)(F)F)cc2)CC(=O)O[C@@]1(Cn1cncn1)c1ccc(F)cc1F |  |  |  |  |  |  |  |  |  |  |  |  |  |  |  |  |  | 80 (≈ 167 µM) | 40 (≈ 83.3 µM) | 100 | Survival (Mus sp. [13]): 100%; Survival (Mus sp. [14]): 90%; Survival (Mus sp. [15]): 10%; Cure rate (Rattus norvegicus [17]): 10%; Cure rate (Rattus norvegicus [18]): 90%; Cure rate (Rattus norvegicus [19]): 90%; MIC (Kluyveromyces marxianus): 80 µg/mL (≈ 167 µM); Cure rate (Rattus norvegicus [20]): 0%
